pCIP destab – p/CIP-EGFP fusion destabilizers, primary screen, fluorescence, F442A cells | 16 h | 290,000 tested, 0.01% active | AID 1984, 2009 | decrease of EGFP signal, % at 10 µM | Q05BA5;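 active = EGFP signal decrease of at least 30% at 10 µM or well 3 SD below plate mean, unless failing retest; inactive = the rest, including hits failing retest or dose response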
RAM inhibit – inhibitors of the yeast RAM network, primary screen, dse1pr::URA3 reporter, 5-FOA selection; S. cerevisiae dse1pr::URA3 reporter, 5-FOA growth OD615, 2 d; analog-sensitive cbk1-as2 kinase mutant strain; inhibition, % at 50 µM; 190,000 tested, 1.8% active;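 active = inhibition above a set limit, 3 SD over mean compound inhibition, cut at about 8.4% in these data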;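 note: 0% = DMSO-only wells with no growth and 100% = 10 µM 1-NA-PP1 full growth; inhibition rescues growth on 5-FOA so higher OD means more RAM inhibition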
NCF1 inh – p47phox/p22phox peptide binding inhibitors, primary screen, biochemical, uHTS, NADPH oxidase regulatory subunit; Neutrophil cytosol factor 1 (Homo sapiens), P14598; fluorescence polarization, 2 h; inhibition, % at 24.7 µM; 220,000 tested, 0.53% active;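 active = inhibition above about 30%, limit read from the data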;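 note: 0% = p47phox with labelled peptide and 100% = labelled peptide alone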
Dynein transport – inhibitors of GR-EGFP nuclear translocation, primary screen, dynein cargo transport inhibitor project, imaging, high-content, 3617.4 mouse cells. test concentration mostly 20 µM; stimulated with dexamethasone, 1 µM; active compounds read low. z-score, hits read low. 220,000 tested, 0.47% active. AID 1381, 2008;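 active = plate z-score of nuclear minus cytoplasmic receptor signal below a set negative limit, without overly bright fluorescence or cell loss, cut at about -3.5 in these data, passing the limit was not always enough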;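 note: z-score of nuclear minus cytoplasmic ring GR-EGFP intensity difference per well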
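Also added – dexamethasone, 1.0 µM final · Buffer or medium – tet-free, stripped-serum medium · Schedule – induction 48 h, compound 1 h, agonist 30 min · Detection – formaldehyde fixation, Hoechst nuclear stain, 10x automated fluorescence imaging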
RAM efflux-def – 5-FOA growth of efflux-deficient control yeast, dose response, counter-screen for RAM network inhibitor project, S. cerevisiae, OD615 | shares compounds with RAM inhibit | max inhibition, % | 1,200 tested, under 10 active | S. cerevisiae efflux-deficient reporter strain, 5-FOA growth OD615, 2 days | AID 1305, 2008; call rule not given here;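 note: plate controls were vehicle for no effect and reference inhibitor for full effect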
An asterisk follows results filed as active; . = not tested or not shown. The list is not random: actives were taken first. Their share in the collection is about 1.9%.

SMILES | pCIP destab | RAM inhibit | NCF1 inh | Dynein transport | RAM efflux-def
CCC(=O)c1ccc(OCc2ccc(C(=O)OC)cc2)c(OC)c1 | -3 | 5 | -1 | -0.27 | .
Cc1ccccc1NC(=O)CSc1nnc(-c2ccccc2)n1-c1ccccc1 | -16 | 2 | 7 | 0.63 | .
C=CCn1c(=O)c2c3c(sc2n2c(Nc4ccc(OC)cc4)nnc12)CCCC3 | 8 | 4 | -7 | -0.34 | .
O=C(CSCc1nc2c(nnn2Cc2ccc(F)cc2)c(=O)[nH]1)Nc1cccc(C(F)(F)F)c1 | -12 | 16* | -10 | -0.89 | 1
COc1ccc(NC(=O)CSc2nc3ccccc3c(=O)n2CCNC(C)=O)c(OC)c1 | -14 | 12* | -3 | -1.1 | 1
COc1ccc(N(C)S(=O)(=O)c2cccc(C(=O)OCC(=O)Nc3sc4c(c3C#N)CCCCC4)c2)cc1 | 3 | 11* | -23 | -0.88 | 2
COc1ccc(CC(=O)O/N=C(\N)Cc2ccc(OC)c(OC)c2)cc1 | -20 | 0 | -3 | 1.7 | .
Cc1c(C(=O)N2C[C@@H](C)O[C@@H](C)C2)oc2c(F)cccc12 | -4 | . | . | . | .
CCN=C1S/C(=C\c2cc(OCC)c(O)cc2Br)C(=O)N1CC | -14 | 12* | 4 | -0.4 | 3
N#Cc1c(SCC(=O)O)nc(N2CCCCC2)c2c1CCCC2 | 4 | 2 | -32 | -0.64 | .
CC(C)c1ccc(-c2nc(N3CCCCC3)[nH]c(=O)c2C#N)cc1 | 8 | 3 | -7 | 0.019 | .
CCOC(=O)C1=C(CC)Nc2ccccc2N=C1NC(=O)c1cc(S(=O)(=O)N(C)C)ccc1Cl | -2 | 13* | 0 | 0.35 | 4
O=C(c1cccs1)n1nc(-c2ccc(Cl)cc2)nc1NCc1ccco1 | 4 | 13* | -5 | 0.55 | 3
CCC(=O)Nc1nnc(S(=O)(=O)N2CCCCCC2)s1 | -12 | . | . | . | .
CC(C)OCCCNC(=O)C(NS(=O)(=O)c1ccc2c(c1)c(=O)n(C)c(=O)n2C)c1ccccc1 (stereo not drawn) | -8 | 13* | -7 | -0.38 | 3
COc1ccccc1OC(=O)CCN1c2ccccc2Sc2ccccc21 | -1 | 14* | -24 | 0.022 | 6
O=c1c2ccccc2nc(SCc2cccc(F)c2)n1Cc1ccco1 | -5 | 14* | 2 | -1.3 | 6
CCOc1cc(C2NN=C(c3ccccc3)S2)ccc1OCc1ccccc1Cl (stereo not drawn) | -1 | 13* | -11 | -0.43 | 4
CCOc1ccc(-c2nnn(CC(=O)NCc3ccc4c(c3)OCO4)n2)cc1 | -9 | -1 | -5 | -0.086 | .
COc1cc(NS(=O)(=O)c2ccc(Nc3nc(-c4ccccc4)cs3)cc2)nc(OC)n1 | -4 | 11* | -59 | 0.16 | 2
C=CCn1cccc(/C=C/C(=O)c2ccc(C(C)(C)C)cc2)c1=S | 2 | 17* | -23 | -0.57 | 8
COc1ccc(Cc2nc(C(=O)Nc3ccc(F)cc3)cs2)cc1 | -7 | 16* | 2 | -0.1 | 3
CCCCSC1=N/C(=C/c2ccsc2)C(=O)N1c1ccccc1 | 5 | 16* | -18 | 0.36 | 3
COc1ccc(C(C#N)N2N=C(C)CC2c2ccccc2)cc1 (stereo not drawn) | 20 | . | . | . | .
CCOC(=O)C1CCN(C2CCN(C(=O)c3oc4c(C)c(C)ccc4c3C)CC2)CC1 | -9 | . | . | . | .
SMILES | pCIP destab | RAM inhibit | NCF1 inh | Dynein transport | RAM efflux-def
COc1ccc(CCN=C(N)NS(=O)(=O)c2cccs2)cc1 | -6 | 1 | 6 | -0.86 | .
Cc1noc(NS(=O)(=O)c2ccc(N/C=C\C(=O)c3ccncc3)cc2)c1C | 2 | 4 | -25 | -0.29 | .
C/C=C/c1ccc(OCC(=O)OCc2csc(Nc3ccc(C)cc3)n2)c(OC)c1 | -14 | 12* | -84 | -0.32 | 4
O=C(NC1CCCC1)C1CCN(C(=O)c2ccccc2Cl)CC1 | -3 | . | . | . | .
NS(=O)(=O)c1ccc(NC(=S)NC(=O)c2ccc3c(c2)OCO3)cc1 | 9 | 4 | 5 | 0.52 | .
Cc1cc([N+](=O)[O-])cc(/C=N\NC(=O)C2COc3ccccc3O2)c1O (stereo not drawn) | 1 | . | -6 | -0.56 | .
CCOC(=O)C(C)Sc1cc(CS(=O)(=O)c2ccccc2)nc(-c2ccccc2)n1 (stereo not drawn) | -3 | 12* | -2 | -0.71 | 3
CCCCN1C(=O)/C(=C/C=C2/CC(C)(C)CN2C)SC1=S | -180 | 12* | -47 | 0.64 | 2
CC(C)=CCc1c(O)c(CC=C(C)C)c2c(c1O)C(=O)CC(c1ccc(O)cc1)O2 (stereo not drawn) | -6 | 13* | -24 | -0.38 | 5
Cc1ccc2c(c1)CCCN2C(=O)c1c(C)noc1C | -11 | 0 | -1 | -0.72 | .
Cc1ccc(S(=O)(=O)c2c(C)cc(C)nc2Oc2cccc(C(F)(F)F)c2)cc1 | -19 | 14* | -13 | 0.57 | 3
C=C(C)COc1ccc(-c2[nH]ncc2-c2ccc(OC)c(OC)c2)c(O)c1 | 4 | 14* | -9 | -0.18 | 2
CCCNS(=O)(=O)c1cc(Cl)ccc1OC | 2 | 1 | -3 | 0.92 | .
CCCOc1ccc(N2C(=O)CC(N(CCc3ccc(OC)c(OC)c3)C(=O)c3ccccc3)C2=O)cc1 (stereo not drawn) | -5 | . | 13 | -1.2 | .
O=C(CSc1nc2ccccc2c(=O)n1CCC(=O)N1CCCCC1)NCc1ccccc1 | 2 | 18* | -5 | -0.87 | 2
CCOc1ncccc1C(=O)NCC(c1ccccc1)N(C)C (stereo not drawn) | 2 | . | . | . | .
O=C(c1ccco1)N(Cc1ccccc1)c1cccc([N+](=O)[O-])c1 | -35 | 1 | 11 | 1.6 | .
COc1ccc(CC(=O)n2nc(-c3ccc(Cl)cc3)nc2NCc2ccco2)cc1 | -17 | 14* | -3 | -0.28 | 4
CCCCCCCCNC(=O)CC(NS(=O)(=O)c1ccc(NC(C)=O)cc1)C(C)C (stereo not drawn) | -8 | 13* | -4 | -0.37 | 2
O=C(NCC(=O)N(c1ccc(F)cc1)C(C(=O)NC1CCCC1)c1ccncc1)c1ccco1 (stereo not drawn) | -11 | . | . | . | .
O=C(OCc1ccccc1)C1=[N+]([O-])OC(C(=O)OCc2ccccc2)C1c1c[nH]c2ccccc12 (stereo not drawn) | 6 | 12* | -2 | -2.4 | 4
Cc1cc(C(=O)OCC(=O)NC(C)C)c2ccccc2n1 | -8 | . | 9 | -0.099 | .
Cc1ccc(S(=O)(=O)NCc2ccccc2)cc1C(=O)N(C)Cc1ccccc1F | 11 | . | . | . | .
CC(=O)NCCn1c(SCc2cccc([N+](=O)[O-])c2)nc2ccccc2c1=O | 2 | 12* | -1 | -0.19 | 3
C/C(=N/NC(=O)COc1cc(C)ccc1C(C)C)C(=O)O | 2 | -1 | 3 | 0.065 | .
CCCOc1ccc(CNC(=S)Nc2ccccc2)cc1Cl | -5 | . | . | . | .

From PubChem
